The record followed here is ChEMBL document CHEMBL5523688, “Selective targeting of human TET1 by cyclic peptide inhibitors: Insights from biochemical profiling” (Bioorg Med Chem, 2024).

For assay [1], the target named is T1, Methylcytosine dioxygenase TET1 (Homo sapiens, UniProt Q8NFU7). Description: Inhibition of N-terminal 3xFlag-tagged recombinant human TET1 catalytic domain (E1418 to V2136 residues) expressed in baculovirus infected Sf9 cells using 5-methylcytosine as substrate preincubated for 10 mins followed by substrate and DNA-cofactor addition measured after 30 mins by Alphascreen assay. The settings on record: read-out: pIC50 (converted). The gist of the method: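 TET1 catalytic domain (E1418–V2136, Sf9 baculovirus) at 2 nM was preincubated 10 min with inhibitor (1% DMSO) in HEPES 50 mM pH 7.3, 150 mM NaCl, 0.1% BSA, 0.01% Tween-20. Reaction was started with ascorbate 200 µM, Fe(II) 20 µM, 2OG 20 µM and 5mC ssDNA 10 nM, run 30 min, then EDTA-quenched. Anti-5hmC antibody with AlphaScreen beads, 45–60 min, luminescence read. Three independent replicates.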

In assay [2] the target is T2, Methylcytosine dioxygenase TET2 (Homo sapiens, UniProt Q6N021). Description: Inhibition of N-terminal His-tagged recombinant human TET2 catalytic domain LCIdel mutant (D1129 to G1936 residues with Y1481 to N1843 replaced by 3 x GGGGS linker) expressed in Escherichia coli BL21 (DE3) using 5-methylcytosine as substrate preincubated for 10 mins followed by substrate and DNA-cofactor addition measured after 10 mins by Alphascreen assay. On the technique in general: Alpha assays give light when donor and acceptor beads are brought close together.

The target in assay [3] is T2, Methylcytosine dioxygenase TET2. Description: Inhibition of N-terminal His-tagged recombinant human TET2 catalytic domain LCIdel mutant (D1129 to G1936 residues with Y1481 to N1843 replaced by 3 x GGGGS linker) expressed in Escherichia coli BL21 (DE3) using 5-methylcytosine as substrate preincubated for 10 mins followed by substrate and DNA-cofactor addition measured after 12 mins by SPE-MS analysis.

Assay [4] has as its target Methylcytosine dioxygenase TET3 (Homo sapiens, UniProt O43151). In words: Inhibition of recombinant human TET3 catalytic domain (E824 to I1795 residues) expressed in baculovirus infected Sf9 cells using 5-methylcytosine as substrate preincubated for 10 mins followed by substrate and DNA-cofactor addition measured after 10 mins by Alphascreen assay. Particulars: read-out: pIC50 (converted).

In assay [5] the target is Methylcytosine dioxygenase TET1 (Mus musculus, UniProt Q3URK3). Description: Inhibition of recombinant mouse TET1 catalytic domain (E1367 to V2039 residues) expressed in baculovirus expression system using 5-methylcytosine as substrate preincubated for 10 mins followed by substrate and DNA-cofactor addition measured after 9 mins by Alphascreen assay. A digest of the protocol: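 Murine Tet1 catalytic domain (E1367–V2039, High Five baculovirus) at 2 nM was preincubated 10 min with inhibitor (1% DMSO) in HEPES 50 mM pH 7.3, NaCl 150 mM, BSA 0.1%, Tween-20 0.01%. Ascorbate 200 µM, Fe(II) 20 µM, 2OG 20 µM and 5mC ssDNA 10 nM were added; reaction ran 9 min, then EDTA-quenched. AlphaScreen anti-5hmC detection by luminescence.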

The species named for the next assay is Homo sapiens. In words: Selectivity ratio of pIC50 for inhibition of N-terminal 3xFlag-tagged recombinant human TET1 catalytic domain (E1418 to V2136 residues) expressed in baculovirus infected Sf9 cells to pIC50 for inhibition of N-terminal His-tagged recombinant human TET2 catalytic domain LCIdel mutant (D1129 to G1936 residues with Y1481 to N1843 replaced by 3 x GGGGS linker) expressed in Escherichia coli BL21 (DE3).

Assay [6] relates to Methylcytosine dioxygenase TET2 (Homo sapiens), Q6N021 [UNDEFINED MUTATION]. Particulars: time 20.0 min.
In assay [7] the target is T1, Methylcytosine dioxygenase TET1. In words: Inhibition of FLAG-tagged human TET1 catalytic domain (E1418 to V2136 residues) expressed in doxycycline induced human U2OS cells incubated for 24 hrs by immunofluorescence assay. Type of assay: cell-based. A digest of the protocol:
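U2OS cells stably carrying dox-inducible FLAG-tagged TET1 catalytic domain (E1418–V2136), 5,000/well, seeded 4 h at 37 °C in DMEM with Tet-approved 10% FBS, pen/strep and L-glutamine. Doxycycline 1 µg/mL induction plus compound dosing (1% DMSO final) for 24 h. After fixation, cells were co-stained with anti-5hmC and anti-FLAG antibodies plus DAPI, then imaged. Read-out was mean 5hmC fluorescence in FLAG-positive cells.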

For orientation: pIC50 means the IC50 on a negative log10 scale, so that one unit is a factor of ten.

Molecules are shown by their SMILES.

T1 sequence (Q8NFU7 whole entry, the tested form may be a part): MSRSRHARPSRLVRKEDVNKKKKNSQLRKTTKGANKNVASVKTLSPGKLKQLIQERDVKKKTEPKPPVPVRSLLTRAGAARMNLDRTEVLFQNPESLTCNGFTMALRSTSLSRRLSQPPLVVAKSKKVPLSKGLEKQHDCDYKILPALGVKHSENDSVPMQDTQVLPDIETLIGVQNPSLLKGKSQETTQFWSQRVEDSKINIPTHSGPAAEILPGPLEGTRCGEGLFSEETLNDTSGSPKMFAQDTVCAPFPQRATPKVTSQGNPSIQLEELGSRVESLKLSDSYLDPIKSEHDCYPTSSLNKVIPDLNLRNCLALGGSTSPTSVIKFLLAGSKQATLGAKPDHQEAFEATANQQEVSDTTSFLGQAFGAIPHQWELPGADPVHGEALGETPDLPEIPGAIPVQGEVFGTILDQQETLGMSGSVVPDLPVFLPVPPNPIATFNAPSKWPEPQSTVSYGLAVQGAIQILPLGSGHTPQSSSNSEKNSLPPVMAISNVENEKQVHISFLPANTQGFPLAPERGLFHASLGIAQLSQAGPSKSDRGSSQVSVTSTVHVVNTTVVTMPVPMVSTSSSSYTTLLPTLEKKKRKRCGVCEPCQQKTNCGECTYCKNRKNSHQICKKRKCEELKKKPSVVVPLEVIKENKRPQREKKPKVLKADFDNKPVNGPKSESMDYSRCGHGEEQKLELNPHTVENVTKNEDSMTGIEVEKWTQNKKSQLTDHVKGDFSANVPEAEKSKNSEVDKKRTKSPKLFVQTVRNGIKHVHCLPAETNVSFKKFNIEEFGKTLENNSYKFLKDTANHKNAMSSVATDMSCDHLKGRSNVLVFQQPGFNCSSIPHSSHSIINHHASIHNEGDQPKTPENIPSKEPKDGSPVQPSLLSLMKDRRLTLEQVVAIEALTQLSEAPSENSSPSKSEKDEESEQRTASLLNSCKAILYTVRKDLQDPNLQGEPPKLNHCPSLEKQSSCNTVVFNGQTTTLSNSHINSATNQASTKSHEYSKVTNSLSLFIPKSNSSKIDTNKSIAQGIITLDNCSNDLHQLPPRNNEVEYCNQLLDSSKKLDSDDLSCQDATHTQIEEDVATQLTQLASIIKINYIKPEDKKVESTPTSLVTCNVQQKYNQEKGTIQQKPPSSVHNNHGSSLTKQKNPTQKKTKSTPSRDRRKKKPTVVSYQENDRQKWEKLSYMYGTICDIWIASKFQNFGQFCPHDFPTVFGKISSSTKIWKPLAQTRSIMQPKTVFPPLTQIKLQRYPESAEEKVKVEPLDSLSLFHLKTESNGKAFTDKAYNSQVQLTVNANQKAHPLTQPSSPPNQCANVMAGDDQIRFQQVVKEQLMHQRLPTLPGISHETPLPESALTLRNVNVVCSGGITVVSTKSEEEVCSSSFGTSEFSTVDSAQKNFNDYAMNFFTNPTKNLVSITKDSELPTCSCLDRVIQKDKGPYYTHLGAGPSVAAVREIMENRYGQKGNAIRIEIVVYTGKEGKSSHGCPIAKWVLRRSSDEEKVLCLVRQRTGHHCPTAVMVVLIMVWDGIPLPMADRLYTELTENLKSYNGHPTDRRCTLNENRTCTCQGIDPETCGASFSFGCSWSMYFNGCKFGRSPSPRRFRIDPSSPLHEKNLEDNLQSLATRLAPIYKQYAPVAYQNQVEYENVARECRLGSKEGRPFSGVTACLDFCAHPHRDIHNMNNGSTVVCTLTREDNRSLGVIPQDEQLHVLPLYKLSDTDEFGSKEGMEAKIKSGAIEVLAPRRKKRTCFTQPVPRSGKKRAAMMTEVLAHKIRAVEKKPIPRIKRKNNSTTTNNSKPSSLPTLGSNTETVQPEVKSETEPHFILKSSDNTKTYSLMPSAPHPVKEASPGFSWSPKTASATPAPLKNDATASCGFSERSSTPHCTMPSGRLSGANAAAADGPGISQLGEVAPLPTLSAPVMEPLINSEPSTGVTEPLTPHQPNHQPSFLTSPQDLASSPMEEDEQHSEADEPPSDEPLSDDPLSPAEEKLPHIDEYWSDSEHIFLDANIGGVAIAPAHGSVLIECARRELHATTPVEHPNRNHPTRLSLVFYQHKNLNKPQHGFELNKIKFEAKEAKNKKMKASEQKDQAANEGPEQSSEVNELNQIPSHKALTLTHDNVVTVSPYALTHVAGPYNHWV
Chain of Methylcytosine dioxygenase TET1 (Mus musculus, UniProt Q3URK3) (Q3URK3 whole entry, the tested form may be a part): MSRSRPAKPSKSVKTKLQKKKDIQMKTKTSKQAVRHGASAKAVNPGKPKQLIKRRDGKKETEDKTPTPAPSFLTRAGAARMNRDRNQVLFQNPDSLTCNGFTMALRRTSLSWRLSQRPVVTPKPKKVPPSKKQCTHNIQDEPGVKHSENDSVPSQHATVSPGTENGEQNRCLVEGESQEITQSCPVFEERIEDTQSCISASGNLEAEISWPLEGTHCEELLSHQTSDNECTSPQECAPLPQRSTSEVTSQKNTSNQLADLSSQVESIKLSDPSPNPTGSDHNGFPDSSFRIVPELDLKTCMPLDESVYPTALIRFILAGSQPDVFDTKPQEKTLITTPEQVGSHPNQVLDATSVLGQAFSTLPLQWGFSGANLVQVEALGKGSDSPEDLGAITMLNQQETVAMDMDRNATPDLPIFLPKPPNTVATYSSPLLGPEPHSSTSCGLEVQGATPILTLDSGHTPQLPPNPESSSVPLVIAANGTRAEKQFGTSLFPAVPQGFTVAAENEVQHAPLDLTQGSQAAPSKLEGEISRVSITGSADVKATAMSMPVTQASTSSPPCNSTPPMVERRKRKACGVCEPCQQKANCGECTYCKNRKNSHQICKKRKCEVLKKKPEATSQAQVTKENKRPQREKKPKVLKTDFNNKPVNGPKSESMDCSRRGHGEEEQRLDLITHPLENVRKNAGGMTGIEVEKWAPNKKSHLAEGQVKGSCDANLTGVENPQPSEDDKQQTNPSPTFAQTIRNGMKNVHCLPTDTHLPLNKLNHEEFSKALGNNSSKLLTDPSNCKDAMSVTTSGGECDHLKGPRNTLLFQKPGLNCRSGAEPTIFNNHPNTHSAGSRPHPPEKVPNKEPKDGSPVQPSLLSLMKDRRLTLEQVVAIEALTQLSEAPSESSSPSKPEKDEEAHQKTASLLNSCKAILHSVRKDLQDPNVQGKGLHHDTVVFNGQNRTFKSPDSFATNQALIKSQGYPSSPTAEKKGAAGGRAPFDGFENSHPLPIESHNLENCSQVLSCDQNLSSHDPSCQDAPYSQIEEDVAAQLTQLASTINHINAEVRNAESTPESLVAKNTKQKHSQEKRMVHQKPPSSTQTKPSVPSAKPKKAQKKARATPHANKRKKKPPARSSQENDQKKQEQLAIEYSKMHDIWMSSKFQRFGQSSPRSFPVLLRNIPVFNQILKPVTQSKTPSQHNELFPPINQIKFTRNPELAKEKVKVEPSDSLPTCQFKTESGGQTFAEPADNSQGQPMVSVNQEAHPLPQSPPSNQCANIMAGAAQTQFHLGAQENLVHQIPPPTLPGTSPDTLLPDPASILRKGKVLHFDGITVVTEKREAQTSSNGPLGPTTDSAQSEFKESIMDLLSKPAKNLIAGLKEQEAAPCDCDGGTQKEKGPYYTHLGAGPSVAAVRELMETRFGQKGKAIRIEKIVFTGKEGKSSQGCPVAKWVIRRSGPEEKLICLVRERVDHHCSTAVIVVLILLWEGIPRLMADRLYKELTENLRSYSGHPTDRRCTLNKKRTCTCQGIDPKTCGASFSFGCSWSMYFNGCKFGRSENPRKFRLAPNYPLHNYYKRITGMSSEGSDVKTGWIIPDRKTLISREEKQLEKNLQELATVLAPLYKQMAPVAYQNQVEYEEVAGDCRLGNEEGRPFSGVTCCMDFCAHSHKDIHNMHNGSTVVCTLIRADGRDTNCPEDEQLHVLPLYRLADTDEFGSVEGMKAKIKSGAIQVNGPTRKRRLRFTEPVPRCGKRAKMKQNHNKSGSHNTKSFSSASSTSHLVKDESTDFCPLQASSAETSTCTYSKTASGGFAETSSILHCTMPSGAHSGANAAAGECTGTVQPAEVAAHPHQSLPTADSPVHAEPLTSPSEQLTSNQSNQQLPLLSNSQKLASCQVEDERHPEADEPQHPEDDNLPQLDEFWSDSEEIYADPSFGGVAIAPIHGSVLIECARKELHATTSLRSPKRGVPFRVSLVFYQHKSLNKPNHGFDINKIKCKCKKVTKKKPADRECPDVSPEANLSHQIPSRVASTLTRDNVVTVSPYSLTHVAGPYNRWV

`CC[C@H](C)[C@@H]1NC(=O)[C@H](CC(C)C)NC(=O)[C@H](Cc2c[nH]c3ccccc23)NC(=O)[C@H](Cc2c[nH]c3ccccc23)NC(=O)[C@H]([C@@H](C)O)NC(=O)[C@H](Cc2ccc(O)cc2)NC(=O)[C@H](CC(C)C)NC(=O)[C@H](C)NC(=O)[C@H](Cc2ccc(O)cc2)NC(=O)[C@H](CCC(=O)O)NC(=O)[C@H](CCCNC(=N)N)NC(=O)[C@@H](Cc2ccc(O)cc2)NC(=O)CSC[C@@H](C(N)=O)NC(=O)[C@H](CCC(N)=O)NC1=O`: the IC50 is 0.204 µM in assay [1], 49 µM in assay [4] and 45.7 µM in assay [5]. The results for the negative logarithm of the IC50 (pIC50) in assay [2] and in assay [3] were 4.38 and 5.6, respectively. Also, in the assay filed under Homo sapiens, the Ratio pIC50 came out at 12. The compound also had a deltapIC50 in assay [6] of 1.22.
With `O=C(O)c1ccc(O)c2ncccc12`, the IC50 in assay [1] is 0.562 µM; in assay [5], 0.427 µM; in assay [7] it was 22 µM. Moreover, the deltapIC50 in assay [6] turned out to be 0.07.
